# UPR XBP1 act: adaptive UPR (XBP1) activation | 330,000 compounds, 0.33% hits | activation, % at 20 µM | CHO-XBP1 luciferase reporter, IRE1-XBP1 UPR activation, luminescence; percent of tunicamycin response, DMSO as zero;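 active = versus positive control, 20 µM dose yields 30% or more activation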
#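 Test system: CHO-XBP1 luciferase reporter cells | Buffer or medium: Serum-containing F12 medium, 10% FBS | Schedule: 6 h compound exposure at 37 °C, 5% CO2 | Detection: Steady-Glo luciferase glow luminescence, 10 min after reagent addition | Read-out basis: Activation, % of tunicamycin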
# UPR CHOP act: activators of apoptotic arm of unfolded protein response (CHOP) | CHO-CHOP luciferase reporter, UPR activation, luminescence; percent of tunicamycin response over DMSO baseline | activation, % at 10 µM | 330,000 compounds, 0.34% hits | AID 449763;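 active = at 10 µM dose, activation of 40% or more, normalized to positive control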
#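 measured by = luciferase luminescence | assay system = CHO-CHOP cells, stable luciferase reporter of PERK-eIF2a-CHOP signalling | amount = 500 reporter cells seeded per well | timing = 6 h compound exposure at 37 °C after overnight seeding | controls = positive tunicamycin 10 µg/mL, negative DMSO alone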
# T cruzi inh: T. cruzi replication inhibition; inhibition, % (test concentration not listed); T. cruzi beta-gal in NIH3T3, luminescence, 90 h; 300,000 compounds, 1.4% hits;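 active = mean inhibition across valid replicates above about 55%, limit read from the data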;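 note: signal also drops with host cell toxicity which is not excluded here; higher percent means less beta-gal luminescence so fewer parasites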
#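 Assay system: NIH/3T3 host cells with β-galactosidase reporter T. cruzi; input: 5,000 host fibroblasts per well; compound: single 50 nL compound addition per well in DMSO; timing: ≥90 h infection period, 3 h prior cell attachment; measured by: GalScreen β-gal luminescence, detergent lysis, 60 min; evaluation: percent inhibition of parasite-derived β-gal signal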
# CHOP inhibitor: CHOP inhibition in unfolded protein response. CHO-K1 CHOP-promoter luciferase, tunicamycin-induced, 15-18 h. inhibition, % at 10 µM. 220,000 compounds, 3.8% hits;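 active = compounds that reduced the stress-induced luciferase reporter signal by more than about 70% of percent inhibition, limit read from the data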
# Lmaj promast: inhibitors of Leishmania major promastigote growth; Leishmania major promastigotes, resazurin fluorescence viability; inhibition, % at 10 µM; 200,000 compounds, 9% hits; AID 1063; in the data active = inhibition above about 50%;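 note: promastigotes grown with compound for 44 hours at 28 °C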
# Dynein transport: dynein cargo transport inhibition; 3617.4 mouse cells, GR-EGFP nuclear translocation imaging; test concentration mostly 20 µM; stimulated with dexamethasone, 1 µM; stronger effect = lower value; AID 1381; 220,000 compounds, 0.47% hits; z-score, hits read low;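 active = plate z-score of nuclear minus cytoplasmic receptor signal below a set negative limit, without overly bright fluorescence or cell loss, cut at about -3.5 in these data, passing the limit was not always enough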;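 note: z-score of nuclear minus cytoplasmic ring GR-EGFP intensity difference per well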
#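 Buffer or medium: tetracycline-free induction medium containing charcoal-stripped FBS / Reagent: dexamethasone agonist, 1.0 µM final, for 30 min / Technique: automated 10x imaging of fixed Hoechst-stained cells / Times: induction 48 h, compound 1 h, agonist 30 min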
# A number is an active result; 0 = inactive; ? = inconclusive; - = not tested or not shown. Many of the other results were omitted from the sample, so hits are more common in it than they were.
SMILES,UPR XBP1 act,UPR CHOP act,T cruzi inh,CHOP inhibitor,Lmaj promast,Dynein transport
COc1cccc(/C=N/Nc2nc3ccccc3n3cnnc23)c1O,0,0,0,0,76,0
S=C(Nc1cccc(Cl)c1)N(CCCN1CCCC1)Cc1cccn1Cc1ccc(Cl)cc1,0,0,0,0,100,0
CCOC(=O)N1CCN(C(=O)CSC2=NS(=O)(=O)c3cc(F)ccc3N2)CC1,0,0,0,-,-,-
O=C(O)c1ccccc1NC(=O)C(Cc1ccccc1)N1C(=O)c2ccccc2C1=O (stereo unspecified),0,0,0,-,-,-
Cc1cc(Nc2ccc(Cl)cc2)n(-c2ccccc2)n1,0,0,0,0,0,0
C=CCSc1nnc(NC(=O)C23CC4CC(CC(NC(C)=O)(C4)C2)C3)s1,0,0,0,-,-,-
Cc1ccc(-c2c[n+](Cc3ccc(Cl)c(Cl)c3)c3n2CCC3)cc1,0,0,0,0,100,0
CC(Cc1cccs1)NC(=O)Nc1ccc(Cl)c(Cl)c1 (stereo unspecified),0,0,0,0,61.4,0
COC(=O)c1sc(N)c(C(=O)OC)c1COC(=O)C1CC(=O)N(Cc2ccco2)C1 (stereo unspecified),0,0,0,0,51.1,0
COc1cc(S(=O)(=O)n2cnc3ccccc32)ccc1Br,0,0,0,-,-,-
O=C(CCc1ccccc1)N/N=C/c1cc(Br)ccc1O,0,0,0,75.8,98.2,0
CN(Cc1ccc(F)cc1)C(=O)c1cccc(OCc2ccccc2)c1,0,0,0,-,-,-
CCC1CCCCN1Cc1nc2c(c(=O)n(C)c(=O)n2C)n1Cc1ccccc1 (stereo unspecified),0,0,0,83,0,0
CCOC(=O)C1=C(O)/C(=C\c2ccc(CNS(=O)(=O)c3ccc(Br)cc3)o2)N=C1C,0,0,0,0,66,0
COC(=O)C(Cc1ccccc1)NC(=O)CC(C)CC(=O)Nc1ccc(C)cc1 (stereo unspecified),0,0,0,-,-,-
COc1cccc(NC(=O)C(Sc2nnc(-c3ccncc3)n2-c2ccc(Cl)cc2)c2ccccc2)c1 (stereo unspecified),0,0,0,0,53,0
CCCCN(C)C1CCN(C(=S)Nc2cccc(OC)c2)CC1,0,0,0,0,79.9,0
CSc1cccc(NC(=O)CN(Cc2ccc(Cl)cc2)S(C)(=O)=O)c1,0,0,0,93.1,0,0
O=C1c2ccccc2C(=O)c2c1ccc1c(=O)n(C3CCCCC3)[nH]c21,0,0,0,0,99.0,0
Cc1ccc(NC(=O)c2cccc(OCc3c(C)noc3C)c2)cc1S(=O)(=O)Nc1ccccc1Cl,0,0,0,0,83,0
Cc1ccc(-c2cc(N)n3nc(-c4ccc(C)cc4)cc3n2)cc1,0,0,0,74.3,0,0
COc1ccc2oc(C(=O)OCC(=O)NCc3ccc(OC)c(OC)c3)c(C)c2c1,0,0,-,-,-,-
Cc1ccc([N+](=O)[O-])cc1-c1ccc(/C=N\n2nnnc2N)o1,0,0,0,90,51,0
CS(=O)(=O)N1CCC(Oc2ccccc2C(=O)NCCCc2cccnc2)CC1,0,0,0,0,0,0
O=C(N/N=C/c1sc(N2CCOCC2)nc1-c1ccccc1)c1ccccc1Cl,0,0,0,0,0,0
SMILES,UPR XBP1 act,UPR CHOP act,T cruzi inh,CHOP inhibitor,Lmaj promast,Dynein transport
COc1cn(-c2ccccc2)nc1C(=O)OCC(=O)Nc1ccc(C)c(C)c1,0,0,-,-,-,-
COc1ccccc1CN1C[C@@H]2C[C@@H](c3cccc(C)n3)N3CCC[C@@]23C1=O,0,0,0,0,0,0
COc1ccccc1CC(O)CC1c2c(cc3c(c2OC)OCO3)CCN1C (stereo unspecified),0,0,-,-,-,-
COC(=O)c1ccc(CSc2nc3ccccc3c(=O)n2-c2ccc(OC)c(OC)c2)o1,0,0,0,0,97.3,0
COC(=O)Cc1coc2cc(OC)ccc12,0,0,-,-,-,-
Cc1ccc(S(=O)(=O)Nc2ccccc2C(=O)N2CCCCC2)cc1,0,0,0,-,-,-
CN(C)C1CCN(Cc2cc(COCc3ccccc3)c3cccnc3c2O)C1 (stereo unspecified),0,0,-,-,-,-
CCOc1ccc(OCc2ccc(C(=O)N/N=C(\C)c3ccccn3)cc2)cc1,-,-,0,0,0,0
Cc1ccc(-n2nnnc2CNC(=O)c2ccc3c(c2)OCO3)cc1C,0,0,0,-,-,-
Cc1onc(-c2ccccc2)c1C(O)c1ccc(F)cc1 (stereo unspecified),0,0,0,-,-,-
Cc1c(C(=O)N2C[C@@H](C)O[C@@H](C)C2)oc2c(F)cccc12,0,0,0,-,-,-
CC1CCCC(C)N1CCCNC(=O)c1csc2c1CCCCC2 (stereo unspecified),0,0,0,-,-,-
c1ccc(Cn2c[n+](Cc3ccccc3)c3ccccc32)cc1,0,0,?,-,-,-
Cn1c(-c2ccc3c(c2)OCO3)cnc1NCc1ccccc1,0,0,0,0,63,0
Cc1ccc(S(=O)(=O)N(C)C[C@@H]2Oc3ccc(NC(=O)Nc4cccc5ccccc45)cc3C(=O)N([C@H](C)CO)C[C@H]2C)cc1,0,0,-,-,-,-
CC(C)CCN1CCN(Cc2cccc(C(F)(F)F)c2)CC1CCO (stereo unspecified),0,0,0,0,92,0
Cc1cc(C(=O)CSc2nc(N)cc(=O)[nH]2)ccc1F,0,0,0,-,-,-
C=C(C)c1cccc(C(C)(C)NC(=O)NC(c2ccccc2)c2ccc(OC)cc2)c1 (stereo unspecified),0,0,0,0,98,0
CC(=O)O[C@H]1C(=O)[C@@]2(C)C([C@H](OC(=O)c3ccccc3)[C@]3(O)C[C@H](OC(=O)[C@H](O)[C@@H](NC(=O)c4ccccc4)c4ccccc4)C(C)=C1C3(C)C)[C@]1(OC(C)=O)CO[C@@H]1C[C@@H]2O (stereo partly specified),-,-,-,88,-,-
COc1ccc(S(=O)(=O)N2CCN(C(=O)Nc3ccccc3OC)CC2)cc1,0,0,0,-,-,-
COCCN1CCN(Cc2nc(Cc3ccc(OC)c(OC)c3)no2)CC1,0,0,0,0,0,0
C/C(=N\NC(=O)c1c(Br)c(C)nn1C)c1ccc(NC(=O)C(C)Oc2ccc(Cl)cc2C)cc1 (stereo unspecified),0,0,0,0,98,0
CCOc1ccc2c(=O)c(Oc3ccccc3)c(C)oc2c1,0,0,0,76.2,0,0
CCN(CC(=O)Nc1c(F)cccc1F)C(=O)CSC(=S)N1CCCC1,0,0,-,-,-,-

# High-throughput results (PubChem BioAssay)
